# MC4R barr agon = activates human MC4R beta-arrestin recruitment | P32245 | U2OS MC4R beta-arrestin complementation, luminescence; percent of melanotan II response, DMSO zero | AID 540308 | activation, % at 8.9 µM | actives 0.98% (n = 360,000);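 active means activation above a per-plate cutoff, the mean activation of sample wells on that plate plus 3 SD, cut at about 8% in these data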
# Target sequence (P32245 whole entry, looked up): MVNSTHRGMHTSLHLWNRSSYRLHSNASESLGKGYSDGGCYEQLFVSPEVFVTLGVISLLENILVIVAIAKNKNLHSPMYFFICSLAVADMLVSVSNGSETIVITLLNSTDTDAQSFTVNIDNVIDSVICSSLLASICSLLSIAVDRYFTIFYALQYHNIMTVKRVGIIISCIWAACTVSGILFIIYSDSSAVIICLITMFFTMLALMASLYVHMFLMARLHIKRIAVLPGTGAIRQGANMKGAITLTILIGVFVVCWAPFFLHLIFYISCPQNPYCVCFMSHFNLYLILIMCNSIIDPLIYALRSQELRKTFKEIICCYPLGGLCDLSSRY
# MC4R antag cAMP = antagonists of human melanocortin 4 receptor (MC4R) | MC4R-expressing cells, MTII-stimulated cAMP, LANCE TR-FRET | inhibition, % at 6.5 µM | actives 0.48% (n = 360,000) | AID 540295;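 active means inhibition above its plate's cutoff, the mean of tested wells on that plate plus 3 SD, cut at about 29% in these data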;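 further: 0% = Melanotan II alone and 100% = Melanotan II plus saturating MCL0020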
#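 System: U2OS-MC4R stable cell line; Technique: Eu-cAMP/anti-cAMP TR-FRET, emission 671 nm; Repeats: single well per compound; Also added: Melanotan II; Dosing: one concentration, 6.5 µM nominal; Schedule: 30-min compound, 1-h challenge, 1-h detection, room temperature.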
# MPTP inh = inhibitors of mitochondrial permeability transition pore | inhibition, % at 10 µM | actives 1.4% (n = 360,000) | isolated mouse mitochondria, Ca2+ swelling absorbance, 30 min;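 active means inhibition of 50% or more, scaled per plate between neutral and stimulator controls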;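 further: 0% = DMSO wells given calcium and 100% = 1 mM EGTA wells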
# ATG4B inhibitor = ATG4B (human) cysteine protease inhibition | Q9Y4P1 | ATG4B cleavage of LC3-PLA2, NBD-HPC fluorescence, 1 h | inhibition, % at 8.33 µM | actives 0.51% (n = 340,000) | AID 504462; in the data active means inhibition above about 40%
# SMARCA2 activ = SMARCA2 function activation, primary screen | MG213 cells, MMTV-luciferase reporter, dexamethasone, overnight | activation, % at 9.1 µM | actives 1% (n = 370,000) | AID 652017; in the data active means activation above about 7.8%;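 further: 0% = vehicle wells and 100% = reference activator wells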
# U2OS cAMP counter = nonselective cAMP signaling inhibitor, MC4R antagonist counter-screen. actives 26% (n = 1,600). inhibition, % at 6.5 µM. shares compounds with MC4R antag cAMP. parental U2OS, forskolin cAMP, LANCE TR-FRET. AID 602193;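 active means mean inhibition over triplicates above the low-control well mean plus 3 SD, set per campaign, cut at about 13% in these data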;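 further: signal is single emission at 671 nm which falls as cellular cAMP rises; 0% = forskolin-stimulated wells and 100% = buffer without forskolin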
# MC4R antag conf = human MC4R cAMP antagonism confirmation | shares compounds with MC4R antag cAMP | MC4R-expressing cells, MTII-stimulated cAMP, TR-FRET | inhibition, % at 6.5 µM | actives 27% (n = 1,600) | AID 602195; in the data active means inhibition above about 29%;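 further: 0% = agonist stimulated wells alone and 100% = agonist stimulated wells plus saturating reference antagonist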
# The depositor's hits bear a star; x = no result given. In the library only some 4.1% were active in any assay of this set; here they are far more common.
SMILES,MC4R barr agon,MC4R antag cAMP,MPTP inh,ATG4B inhibitor,SMARCA2 activ,U2OS cAMP counter,MC4R antag conf
COc1ccc2oc(C(=O)Nc3ccccn3)c(C)c2c1,-4.2,-12.9,1.0,-2.5,5.0,x,x
O=S(=O)(c1ccc(Br)c2nsnc12)N1CCOCC1,-2.1,29.9*,-0.2,-3.1,5.5,11.4,25.3
COc1ccc(S[C@]2(C(=O)N(C)C)CC(=O)N(c3ccc(C#N)cc3)[C@@H]2c2ccc(OC)cc2)cc1,x,x,x,x,2.1,x,x
Cc1ccc(S(=O)(=O)NCC(=O)OCC(=O)NCc2ccc(F)cc2)cc1,-1.6,34.3*,0.8,0.2,-4.6,18.0*,17.7
C=CCc1cccc2cc(C(=O)N3CCN(C(=O)c4ccccc4)CC3)c(=O)oc12,1.0,30.2*,-0.2,-0.7,1.5,-1.7,-5.8
Cc1[nH]c(=O)[nH]c(=O)c1S(=O)(=O)Nc1cccc([N+](=O)[O-])c1C,-0.4,29.7*,-1.0,3.6,-2.1,1.0,-7.5
Cc1ccc(S(=O)(=O)NCC(=O)OCC(=O)Nc2ccccc2OC(F)F)cc1,-0.7,33.4*,0.4,-5.3,-2.6,13.4*,29.2*
COc1ccc(N(C(=O)CCl)C(C(=O)NCCc2ccccc2)c2cccs2)cc1Cl (stereo not given),20.9*,34.5*,-3.6,-3.1,-11.9,-27.9,37.2*
Nc1ccc2ccc(O)cc2c1,-2.0,-7.1,0.2,-11.2,3.3,x,x
O=C([C@@H]1C[C@H]1c1ccccc1)N1CC[C@H]2[C@H](CCCN2Cc2ccc(F)cc2)C1,x,x,x,x,-1.6,x,x
O=C(c1sccc1Cl)N1CCC(n2nnc3ncccc32)CC1,x,x,x,x,1.5,x,x
COC(=O)[C@]12C[C@H](CC(=O)N3CCOCC3)C(=O)N(CCc3ccc(OC)c(OC)c3)C1=C[C@H](C1CCCC1)O[C@@H]2C,x,x,x,x,3.8,x,x
O=C1C(F)=CC(COC(c2ccccc2)(c2ccccc2)c2ccccc2)OC1n1cc(F)c(=O)[nH]c1=O (stereo not given),-5.0,29.5*,-6.8,-4.2,-4.3,-2.2,-13.8
COc1ccc(-c2cc(C(=O)OCC(=O)N3CCCCC3)c3ccccc3n2)cc1OC,-0.3,36.9*,0.0,21.3,0.0,3.0,14.6
CSc1ccc(OC2CCCCC2NS(=O)(=O)c2ccc(Cl)cc2)cc1 (stereo not given),1.5,30.7*,35.1,13.8,-1.3,0.2,15.7
Cc1cc(C(=O)Cn2ncc(Cl)c(Cl)c2=O)c(C)n1CC(F)(F)F,-0.3,17.2,0.1,12.1,-11.7,x,x
CC(C)c1ccc(Nc2nnc(SC3CCOC3=O)s2)cc1 (stereo not given),-2.9,30.9*,2.5,-9.7,-1.6,41.1*,32.9*
CCC1(CC)Cc2ccccc2-c2[nH]c(=S)[nH]c(=O)c21,2.8,20.3,8.9,0.5,-3.5,x,x
CC(C)(C)c1ccc(-n2nc(C#N)c(Cl)cc2=O)cc1,-2.7,94.1*,-2.7,1.3,-9.2,40.9*,89.5*
COc1cccc(C(=O)Nc2ccc(S(=O)(=O)Nc3cc(C)nc(C)n3)cc2)c1,-0.9,29.4*,-0.8,-8.9,-5.2,-0.6,-1.1
O=C1CC2c3cc(Br)ccc3CCN2C(=O)CN1Cc1ccccc1 (stereo not given),x,x,x,x,-3.5,x,x
Cc1nn(CC(=O)NNC(=O)c2ccccc2F)c([N+](=O)[O-])c1Br,3.3,37.2*,4.3,-5.5,-0.5,1.5,-12.2
O=C(CSc1ccccn1)N1CCN(c2ccccc2)CC1,1.9,0.3,-1.0,10.7,x,x,x
O=C(CSc1ncnc2sc3c(c12)CCCC3)c1ccccc1,-0.8,13.3,10.2,19.6,2.6,x,x
COc1ccc(-n2cc(COC(=O)NCCc3c[nH]c4ccccc34)nn2)cc1,x,x,x,x,0.4,x,x
SMILES,MC4R barr agon,MC4R antag cAMP,MPTP inh,ATG4B inhibitor,SMARCA2 activ,U2OS cAMP counter,MC4R antag conf
Cc1ccnn1CCC(=O)N1CCCC(CCC(=O)NCc2ccccc2F)C1 (stereo not given),0.6,29.2*,-2.3,12.3,-1.1,-0.2,3.3
CC1CCCN(c2cccc3c2S(=O)(=O)N(Cc2cccc(F)c2)[C@@H](C)[C@H](c2ccccc2)O3)C1 (stereo not given in full),x,x,x,x,-6.3,x,x
Cc1nn(CC(=O)Nc2ccccn2)c(C)c1Br,2.2,32.3*,-0.6,-3.0,2.5,1.5,-1.4
C=CCCC[C@H]1OC(=O)[C@H](C)NC(=O)[C@H](C(C)C)NC(=O)[C@@H]2CCCN2C(=O)[C@H](Cc2ccccc2)OC(=O)[C@@H](C(C)C)N(C)C(=O)[C@H](C(C)C)NC(=O)C1(C)C,x,x,x,x,-2.9,x,x
O=C(NC(=S)Nc1cccc([N+](=O)[O-])c1)c1ccccc1,-0.1,32.7*,2.5,-1.6,0.8,1.5,-8.7
CC(C)(C)c1ccc(C(=O)Nc2sc3c(c2C(=O)O)CCC3)cc1,-0.2,30.4*,1.8,31.9,-13.1,0.1,4.0
Cc1ccc(-c2c(CC(=O)O)c(C)nc3sc4c(c23)CCCC4)cc1,-1.0,29.4*,0.0,9.1,-3.0,2.1,-1.4
CC(=O)N1CCc2c1cccc2S(=O)(=O)NC(CC(C)C)C(=O)Nc1ccccc1C (stereo not given),x,x,x,x,2.6,x,x
CCC(C)(C)NC(=O)CN(CC1CCCO1)C(=O)CCC(=O)Nc1nccs1 (stereo not given),0.5,34.5*,-0.6,16.8,-0.1,-3.6,-5.8
N#Cc1c(NC(=O)C2CC=CCC2C(=O)O)sc2c1CCCCCC2 (stereo not given),0.4,2.7,2.4,3.7,3.4,x,x
CCCCNC(=O)CN1C(=O)CSc2ccc(S(=O)(=O)N3CCOCC3)cc21,-0.3,55.0*,0.1,x,-0.9,-1.8,-14.6
CCOC(=O)c1ccc(N/C=C/C(=O)C(C)(C)C)cc1,2.0,30.5*,2.4,2.3,4.0,0.3,0.1
CC(C)(C)C(=O)COC(=O)c1ccc2c(c1)C(=O)N(Cc1ccco1)C2=O,-0.7,37.0*,1.2,2.1,-1.7,-3.1,-3.3
Cc1nn(-c2ccccc2)c(Cl)c1CN(C(=O)CCl)c1ccc(Cl)cc1,11.4*,39.7*,2.8,5.8,-11.8,-37.0,47.0*
N#Cc1ccccc1NC(=O)CSc1nnc(-c2ccncc2)o1,1.9,30.2*,3.0,6.3,-4.5,-5.5,1.4
CCOC(=O)C1=C(C(=O)OCC)C2N(Cc3ccc(Br)cc3)c3ccccc3[C@@]23C[C@@H](C(=O)OC)N(S(=O)(=O)c2ccc(Br)cc2)C3=N1 (stereo not given in full),x,x,x,x,-1.0,x,x
CN1CCc2c(sc(/N=C/c3cc(Cl)ccc3O)c2C#N)C1,-0.8,39.1*,1.4,26.8,3.2,1.4,3.7
O=C(O)CNS(=O)(=O)c1ccc(C2CCCCC2)cc1,1.5,32.3*,-1.3,4.8,-3.0,1.8,0.9
Cc1ccsc1C1C(C#N)=C(N)Oc2n[nH]c(C)c21 (stereo not given),-1.1,28.7*,1.3,-9.4,-1.3,0.3,5.1
CC(C)Cc1nc2oc3c(Cl)ncnc3c2c2c1CCC2,-4.2,60.0*,1.2,-7.4,3.0,8.2,42.7*

# Assay outcomes deposited in PubChem by several laboratories.
